From ChEMBL document CHEMBL3997787, “New pyridazinone-4-carboxamides as new cannabinoid receptor type-2 inverse agonists: Synthesis, pharmacological data and molecular docking” (Eur J Med Chem, 2017)

Tests used:
[1] = target: T1, Cannabinoid receptor 2 (Homo sapiens, UniProt P34972); assay: Inverse agonist activity at human CB2 receptor expressed in HEK293 EBNA cell membranes after 30 mins by [35S]-GTPgammaS binding assay; format: functional
Procedure, shortened: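 Saponin-permeabilized CB2R membranes (5 µg/well) with 0.3 nM [35S]-GTPγS and 10 µM GDP in 20 mM HEPES, 100 mM NaCl, 10 mM MgCl₂, pH 7.4. Compounds at 10⁻¹² to 10⁻⁵ M, 30 min at 30 °C; nonspecific signal with 10 µM GTPγS. Filtered, washed with 10 mM sodium phosphate and counted. IC50 and Emax from curve fitting, mean ± SEM of at least three triplicate experiments.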

[2] = target: T2, Cannabinoid receptor 1 (Homo sapiens, UniProt P21554); assay: Displacement of [3H]CP55940 from human CB1 receptor expressed in HEK293 EBNA cell membranes at 4 uM after 90 mins by liquid scintillation and luminescence counting method relative to control
Procedure, shortened: (§1)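 Single-concentration screen (4 µM) on transfected-cell membranes with human CB1R (about 8 µg/well, 0.1 nM [³H]CP,55-940, pH 7.4 Tris/MgCl₂/EDTA/0.5 mg/mL BSA) or CB2R (1.33 µg/well, 0.15 nM radioligand, pH 7.5 Tris/MgCl₂/EGTA/1 mg/mL BSA). Incubated 90 min at 30 °C. Nonspecific binding defined with 10 µM WIN 55,212-2; 100% binding taken without compound. Filtered through PEI-soaked GF/C filters and counted.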

[3] = target: T1, Cannabinoid receptor 2; assay: Displacement of [3H]CP55940 from human CB2 receptor expressed in HEK293 EBNA cell membranes at 4 uM after 90 mins by liquid scintillation and luminescence counting method relative to control; procedure, shortened: as §1
[4] = target: T2, Cannabinoid receptor 1; assay: Displacement of [3H]CP55940 from human CB1 receptor expressed in HEK293 EBNA cell membranes after 90 mins by liquid scintillation and luminescence counting method
[5] = target: T1, Cannabinoid receptor 2; assay: Displacement of [3H]CP55940 from human CB2 receptor expressed in HEK293 EBNA cell membranes after 90 mins by liquid scintillation and luminescence counting method
[6] = species on record: Homo sapiens; assay: Selectivity ratio of Ki for human CB1 receptor to Ki for human CB2 receptor

T2 sequence (P21554 whole entry): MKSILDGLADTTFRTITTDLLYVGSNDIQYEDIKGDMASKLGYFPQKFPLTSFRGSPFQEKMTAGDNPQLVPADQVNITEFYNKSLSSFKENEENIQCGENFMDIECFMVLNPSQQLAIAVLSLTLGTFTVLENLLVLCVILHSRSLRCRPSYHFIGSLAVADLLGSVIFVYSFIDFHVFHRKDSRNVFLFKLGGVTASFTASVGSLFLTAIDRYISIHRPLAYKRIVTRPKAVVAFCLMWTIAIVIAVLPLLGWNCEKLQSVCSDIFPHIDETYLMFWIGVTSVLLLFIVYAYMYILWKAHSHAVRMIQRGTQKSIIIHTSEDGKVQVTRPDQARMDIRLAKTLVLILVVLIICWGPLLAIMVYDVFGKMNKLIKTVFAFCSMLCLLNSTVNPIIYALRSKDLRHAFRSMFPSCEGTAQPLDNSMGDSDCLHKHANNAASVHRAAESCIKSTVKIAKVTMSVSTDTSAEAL
T1 sequence (P34972 whole entry): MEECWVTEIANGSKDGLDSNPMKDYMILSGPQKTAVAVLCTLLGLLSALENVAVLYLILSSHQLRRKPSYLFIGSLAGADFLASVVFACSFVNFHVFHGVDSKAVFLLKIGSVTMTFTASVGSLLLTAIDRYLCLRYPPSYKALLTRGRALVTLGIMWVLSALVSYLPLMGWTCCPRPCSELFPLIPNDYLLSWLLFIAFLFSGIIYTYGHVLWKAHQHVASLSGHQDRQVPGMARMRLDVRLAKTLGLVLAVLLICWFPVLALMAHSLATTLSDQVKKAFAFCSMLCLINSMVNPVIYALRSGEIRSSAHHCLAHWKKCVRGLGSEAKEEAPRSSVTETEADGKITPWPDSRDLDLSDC

Row | Ki ([4]; hek293) | Ki ([5]; hek293) | Structure (SMILES) | Emax [1] [%] | inhibition [2] [%] | inhibition [3] [%] | Ki ([4]; read-out: Ki) [nM] | Ki ([5]; read-out: Ki) [nM] | Ratio Ki [6] | IC50 [1] [nM]
1 | – | – | Cc1ccc(Cn2nc(C(=O)N[C@@H]3C(C)(C)[C@@H]4CC[C@@]3(C)C4)cc2-c2ccc(Cl)c(C)c2)cc1 | -63.2 | – | – | – | – | – | –
2 | – | – | Cc1cc(-c2cc(C(=O)N[C@@H]3C(C)(C)[C@@H]4CC[C@@]3(C)C4)c(=O)n(Cc3ccc(F)cc3)n2)ccc1Cl | -58.7 | > 70 | > 70 | > 4000 | 2.6 | > 1540 | 51.2
3 | Nd(Insoluble) | Nd(Insoluble) | Cc1ccc(Cn2nc(-c3ccc(Cl)c(C)c3)cc(C(=O)NC34CC5CC(CC(C5)C3)C4)c2=O)cc1 | – | – | – | – | – | – | –
4 | – | – | O=C(NC1CCCCC1)c1cc(-c2ccccc2)nn(Cc2ccc(F)cc2)c1=O | – | > 70 | > 70 | 467 | 44 | 11 | –
5 | Nd(Insoluble) | Nd(Insoluble) | Cc1ccc(Cn2nc(-c3ccc(Cl)c(C)c3)cc(C(=O)NC3CCCCCC3)c2=O)cc1 | – | – | – | – | – | – | –
6 | – | – | Cc1ccc(Cn2nc(-c3ccc(Cl)c(C)c3)cc(C(=O)NC3CCCCC3)c2=O)cc1 | – | > 70 | > 70 | > 4000 | 240 | > 16.6 | –
7 | – | – | Cc1cc(-c2cc(C(=O)NC3CCCCC3)c(=O)n(Cc3ccc(F)cc3)n2)ccc1Cl | -60.7 | > 70 | > 70 | > 4000 | 4.7 | > 851 | 25.3
8 | – | – | Cc1cc(-c2cc(C(=O)NCCN3CCOCC3)c(=O)n(Cc3ccc(F)cc3)n2)ccc1Cl | – | > 70 | > 70 | > 4000 | 311 | > 12.9 | –
9 | – | – | O=C(NC1CCCCCC1)c1c2c(nn(Cc3ccc(F)cc3)c1=O)-c1ccccc1C2 | – | > 70 | > 70 | > 4000 | > 4000 | – | –
10 | – | – | C[C@H]1CC[C@@H](NC(=O)c2cc(-c3ccccc3)nn(Cc3ccc(F)cc3)c2=O)CC1 | -65.7 | > 70 | > 70 | 115 | 5.7 | 20 | 35.2
11 | – | – | Cc1cc(-c2cc(C(=O)NC3CCCCCC3)c(=O)n(Cc3ccc(F)cc3)n2)ccc1Cl | – | > 70 | > 70 | > 4000 | 4.9 | > 816 | –
12 | – | – | O=C(NC1CCCCCC1)c1cc(-c2ccccc2)nn(Cc2ccc(F)cc2)c1=O | – | > 70 | > 70 | 33 | 16 | 2 | –
13 | – | – | Cc1cc(-c2cc(C(=O)N[C@H]3CC[C@H](C)CC3)c(=O)n(Cc3ccc(F)cc3)n2)ccc1Cl | – | > 70 | > 70 | > 4000 | 9 | > 444 | –
14 | – | – | C[C@H]1CC[C@H](NC(=O)c2cc(-c3ccccc3)nn(Cc3ccc(F)cc3)c2=O)CC1 | – | > 70 | > 70 | 322 | 66 | 5 | –
15 | – | – | Cc1cc(-c2cc(C(=O)NC34CC5CC(CC(C5)C3)C4)c(=O)n(Cc3ccc(F)cc3)n2)ccc1Cl | – | > 70 | > 70 | > 4000 | 3.4 | > 1180 | –
16 | Nd(Insoluble) | Nd(Insoluble) | O=C(NC12CC3CC(CC(C3)C1)C2)c1cc(-c2ccccc2)nn(Cc2ccc(F)cc2)c1=O | – | – | – | – | – | – | –
17 | – | – | Cc1cc(-c2cc(C(=O)N[C@H]3CC[C@@H](C)CC3)c(=O)n(Cc3ccc(F)cc3)n2)ccc1Cl | -43.8 | > 70 | > 70 | > 4000 | 2 | > 2000 | 20.7
